# Data: paper PMC4439361 (Current drug discovery technologies, 2015)
# Where two headings read alike, the source gives them in different places.
# How the values were obtained:
# E. coli tolC = assay: Broth microdilution MIC; assay type: cell-based; conditions: Escherichia coli
# [1] = biological target: T1, human mitochondrial PheRS (hmPheRS) (Homo sapiens, UniProt O95363); assay: Human mitochondrial PheRS aminoacylation assay; assay type: biochemical; conditions: 132 μM compound; 0.2 μM hmPheRS; average of three assays
# T1 sequence (O95363 1-451): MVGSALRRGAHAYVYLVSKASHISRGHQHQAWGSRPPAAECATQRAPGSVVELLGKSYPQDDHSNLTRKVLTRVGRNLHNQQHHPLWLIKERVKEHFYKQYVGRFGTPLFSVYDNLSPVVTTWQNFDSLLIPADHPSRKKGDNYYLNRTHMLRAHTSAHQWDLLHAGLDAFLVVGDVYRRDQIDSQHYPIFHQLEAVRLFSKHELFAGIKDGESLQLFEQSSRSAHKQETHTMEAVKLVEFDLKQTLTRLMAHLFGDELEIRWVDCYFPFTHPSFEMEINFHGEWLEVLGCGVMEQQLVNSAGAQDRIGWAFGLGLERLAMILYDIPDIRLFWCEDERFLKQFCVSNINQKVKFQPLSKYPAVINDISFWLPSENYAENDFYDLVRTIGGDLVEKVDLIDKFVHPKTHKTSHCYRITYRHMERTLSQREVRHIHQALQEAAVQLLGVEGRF
# P. aeruginosa PheRS = P. aeruginosa PheRS (Pseudomonas aeruginosa, UniProt Q9I0A3); assay: tRNA aminoacylation assay in SPA format, P. aeruginosa PheRS; assay type: biochemical
# Chain of P. aeruginosa PheRS (Q9I0A4 whole entry): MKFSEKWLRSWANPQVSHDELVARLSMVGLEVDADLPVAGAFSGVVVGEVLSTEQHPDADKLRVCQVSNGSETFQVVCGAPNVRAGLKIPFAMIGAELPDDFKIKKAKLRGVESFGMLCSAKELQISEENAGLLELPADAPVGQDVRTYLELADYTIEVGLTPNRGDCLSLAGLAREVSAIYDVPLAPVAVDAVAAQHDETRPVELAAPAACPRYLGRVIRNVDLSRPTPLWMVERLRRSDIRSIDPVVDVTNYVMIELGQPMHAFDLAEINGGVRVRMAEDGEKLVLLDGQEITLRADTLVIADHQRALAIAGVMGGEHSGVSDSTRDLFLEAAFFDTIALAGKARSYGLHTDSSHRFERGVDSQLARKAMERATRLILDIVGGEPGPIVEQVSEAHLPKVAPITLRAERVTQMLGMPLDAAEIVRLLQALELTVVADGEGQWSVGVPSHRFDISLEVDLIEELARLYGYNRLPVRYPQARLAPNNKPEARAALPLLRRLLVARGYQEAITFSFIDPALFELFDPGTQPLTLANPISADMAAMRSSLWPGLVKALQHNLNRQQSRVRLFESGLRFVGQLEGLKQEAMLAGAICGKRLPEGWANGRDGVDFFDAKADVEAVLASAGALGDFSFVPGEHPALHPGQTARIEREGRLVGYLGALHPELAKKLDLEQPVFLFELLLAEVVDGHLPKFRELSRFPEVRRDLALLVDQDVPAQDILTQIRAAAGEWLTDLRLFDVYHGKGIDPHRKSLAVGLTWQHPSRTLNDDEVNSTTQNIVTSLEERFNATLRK
# Chain of P. aeruginosa PheRS (Q9I0A3 whole entry): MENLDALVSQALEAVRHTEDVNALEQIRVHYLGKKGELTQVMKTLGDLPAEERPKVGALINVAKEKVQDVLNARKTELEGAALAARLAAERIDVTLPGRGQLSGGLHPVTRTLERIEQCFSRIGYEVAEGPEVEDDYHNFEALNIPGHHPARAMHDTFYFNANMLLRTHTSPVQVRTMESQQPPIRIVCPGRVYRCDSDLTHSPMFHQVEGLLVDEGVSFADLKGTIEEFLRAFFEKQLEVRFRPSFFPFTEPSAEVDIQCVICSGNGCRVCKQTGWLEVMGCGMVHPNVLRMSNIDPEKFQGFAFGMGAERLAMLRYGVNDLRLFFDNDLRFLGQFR
# [2] = tested on: P. aeruginosa (ATCC 47085); assay: Broth microdilution MIC; assay type: cell-based; conditions: Pseudomonas aeruginosa, ATCC47085
# S. aureus (ATCC 29213) = assay: Broth microdilution MIC; assay type: cell-based; conditions: Staphylococcus aureus, ATCC29213
# [3] = tested on: S. pneumoniae (ATCC 49619); assay: Broth microdilution MIC; assay type: cell-based; conditions: Streptococcus pneumoniae, ATCC49619
# [4] = tested on: P. aeruginosa PAO200 (efflux mutant); assay: Broth microdilution MIC; assay type: cell-based; conditions: Pseudomonas aeruginosa
# [5] = tested on: cytoplasmic protein synthesis in wheat germ extracts; assay: Wheat germ extract poly-Phe cytoplasmic protein synthesis assay; assay type: biochemical; conditions: poly-U mRNA, compound to 132 μM
# Procedure, shortened: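 Cytoplasmic poly-Phe synthesis in wheat germ extract programmed with poly-U mRNA, yeast tRNAPhe and [3H]phenylalanine. Levels of mRNA, tRNA, label and Mg++ were optimized for poly-Phe synthesis. Cycloheximide served as reference protein-synthesis inhibitor.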
# [6] = tested on: M. catarrhalis (ATCC 25238); assay: Broth microdilution MIC; assay type: cell-based; conditions: Moraxella catarrhalis, ATCC25238
# E. coli (ATCC 25922) = assay: Broth microdilution MIC; assay type: cell-based; conditions: Escherichia coli, ATCC25922
# E. faecalis (ATCC 29212) = assay: Broth microdilution MIC; assay type: cell-based; conditions: Enterococcus faecalis, ATCC29212
# [7] = tested on: H. influenzae (ATCC 49766); assay: Broth microdilution MIC; assay type: cell-based; conditions: Haemophilus influenzae, ATCC49766
# [8] = tested on: P. aeruginosa (hypersensitive); assay: Broth microdilution MIC; assay type: cell-based; conditions: Pseudomonas aeruginosa, ATCC35151
# S. pneumoniae PheRS = S. pneumoniae PheRS (Streptococcus pneumoniae serotype 2, UniProt Q04LU1); assay: tRNA aminoacylation assay in SPA format, S. pneumoniae PheRS; assay type: biochemical
# Chain of S. pneumoniae PheRS (Q04LU1 whole entry): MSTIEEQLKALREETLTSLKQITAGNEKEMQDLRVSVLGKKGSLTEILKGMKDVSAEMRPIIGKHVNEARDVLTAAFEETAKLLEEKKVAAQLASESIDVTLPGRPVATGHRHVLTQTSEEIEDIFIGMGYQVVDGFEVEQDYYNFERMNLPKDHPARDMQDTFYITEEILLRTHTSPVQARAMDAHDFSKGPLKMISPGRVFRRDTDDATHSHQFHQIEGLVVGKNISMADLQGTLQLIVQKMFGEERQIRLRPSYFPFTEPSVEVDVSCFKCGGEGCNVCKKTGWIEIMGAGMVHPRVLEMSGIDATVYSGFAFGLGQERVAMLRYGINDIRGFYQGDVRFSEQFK
# [9] = tested on: cytoplasmic protein synthesis in wheat germ extracts; conditions: wheat germ extract; at 30 μM; cited from earlier work
# [10] = IC50s at five Phe concentrations 25 to 300 μM, ATP fixed at 2.5 mM
# [11] = IC50s at six ATP concentrations 25 to 1000 μM, Phe fixed at 100 μM
structure (smiles),measurement,setting,value
"Cc1cc2c(C(C)C)c(O)c(O)c(C=O)c2c(O)c1-c1c(C)cc2c(C(C)C)c(O)c(O)c(C=O)c2c1O [BPP_03B04, gossypol]",MIC,E. coli tolC,128 µg/mL
same,decrease of hmPheRS activity,[1],approximately 80%
same,IC50,P. aeruginosa PheRS,2300 nM
same,Ki,P. aeruginosa PheRS,830 nM
same,mode of action relative to Phe,P. aeruginosa PheRS; [10],competitive
same,mode of action relative to ATP,P. aeruginosa PheRS; [11],uncompetitive
same,MIC,[2],16 µg/mL
same,MIC,S. aureus (ATCC 29213),16 µg/mL
same,MIC,[3],32 µg/mL
same,MIC,[4],16 µg/mL
same,inhibition of protein synthesis,[5],no inhibition
same,MIC,[6],32 µg/mL
same,MIC,E. coli (ATCC 25922),128 µg/mL
same,MIC,E. faecalis (ATCC 29212),32 µg/mL
same,MIC,[7],16 µg/mL
same,MIC,[8],16 µg/mL
same,IC50,S. pneumoniae PheRS,4900 nM
same,Ki,S. pneumoniae PheRS,980 nM
same,mode of action relative to Phe,S. pneumoniae PheRS; [10],competitive
same,mode of action relative to ATP,S. pneumoniae PheRS; [11],uncompetitive
C[C@@H]1C[C@@H]([C@H](O)CC2CC(=O)NC(=O)C2)C(=O)[C@@H](C)C1 [cycloheximide],inhibition of protein synthesis,[9],inhibited
